{
  "source": "ChEMBL document CHEMBL5230171",
  "about": "“Expanding the structure-activity relationships of alkynyl diphenylurea scaffold as promising antibacterial agents” (RSC Med Chem, 2023)",
  "key": {"Staphylococcus aureus [1]": {"tested_on": "Staphylococcus aureus", "test": "Induction of drug resistance in methicillin resistant Staphylococcus aureus NRS384 USA300 assessed as fold change in MIC measured from passage 5 to 14 by broth microdilution method", "type": "functional", "outline": "(§1)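 Multi-step resistance in MRSA USA300 over 14 consecutive passages, with rifampicin as the control antibiotic. The MIC was determined by broth microdilution at each passage. Resistance was defined as a greater than four-fold rise over the initial MIC.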"}, "Staphylococcus aureus [2]": {"tested_on": "Staphylococcus aureus", "test": "Induction of drug resistance in methicillin resistant Staphylococcus aureus NRS384 USA300 assessed as fold change in MIC measured after 4 passages by broth microdilution method", "type": "functional", "outline": "as §1"}},
  "data": [
    {"smiles": "CO[C@H]1/C=C/O[C@@]2(C)Oc3c(C)c(O)c4c(O)c(c(/C=N/N5CCN(C)CC5)c(O)c4c3C2=O)NC(=O)/C(C)=C\\C=C\\[C@H](C)[C@H](O)[C@@H](C)[C@@H](O)[C@@H](C)[C@H](OC(C)=O)[C@@H]1C", "note": "[RIFAMPIN]", "values": [
      {"measurement": "fold change (FC)", "setting": "Staphylococcus aureus [1]", "value": 15},
      {"measurement": "fold change (FC)", "setting": "Staphylococcus aureus [2]", "value": ">4"}
    ]}
  ]
}
